Data taken from ChEMBL document CHEMBL3774376, “Synthesis, and anticonvulsant activity of new amides derived from 3-methyl- or 3-ethyl-3-methyl-2,5-dioxo-pyrrolidin-1-yl-acetic acids” (Bioorg Med Chem, 2016).
Each block holds one compound with its values, some of them ahead of it. Activity calls are given as the source filed them. No cut-off for these calls is given here.

What was measured:
Mus musculus [1] = test: Neurotoxicity in CD1 albino mouse assessed as acute motor impairment at 100 to 300 mg/kg, ip after 0.5 hrs by rotarod test; type: toxicity, organism-based; settings: in vivo
Procedure, shortened: (§1)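 Male CD-1 mice given 30, 100 or 300 mg/kg ip in 0.5% methylcellulose, tested at 0.5 and 4 h. Motor impairment was scored as failure to keep balance for at least 1 min on a rod rotating at 10 rpm. Minimum dose causing impairment reported.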

Mus musculus [2] = test: Neurotoxicity in CD1 albino mouse assessed as acute motor impairment at 300 mg/kg, ip after 4 hrs by rotarod test; type: toxicity, organism-based; settings: in vivo; procedure, shortened: as §1
Mus musculus [3] = test: Anticonvulsant activity in CD1 mouse assessed as protection against 32 mA-current- for 3 secs induced seizure at 100 mg/kg, ip after 0.25 hrs by 6Hz psychomotor seizure test; type: functional
Procedure, shortened: (§2)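 Male CD-1 mice given 100 mg/kg ip in 0.5% methylcellulose, four per time point. Corneal stimulation at 32 mA, 0.2 ms monopolar rectangular pulses at 6 Hz for 3 s, from a constant-current device. A mouse was protected if it resumed normal exploratory behavior within 10 s. Reported as number protected over number tested.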

Mus musculus [4] = test: Anticonvulsant activity in CD1 mouse assessed as protection against 32 mA-current- for 3 secs induced seizure at 100 mg/kg, ip after 0.5 hrs by 6Hz psychomotor seizure test; type: functional; procedure, shortened: as §2
Mus musculus [5] = test: Anticonvulsant activity in CD1 mouse assessed as protection against 32 mA-current- for 3 secs induced seizure at 100 mg/kg, ip after 2 hrs by 6Hz psychomotor seizure test; type: functional, organism-based; procedure, shortened: as §2
Mus musculus [6] = test: Anticonvulsant activity in ip dosed CD1 albino mouse assessed as time to peak effect; type: functional
Procedure, shortened: (§3)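 Quantitation in male CD-1 mice dosed ip at the previously estimated time of peak effect. Seizures were induced by MES or by sc pentylenetetrazole 85 mg/kg; rotarod at 10 rpm assessed motor impairment. Groups of six, at least three doses giving 10-90% effect.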

Mus musculus [7] = test: Anticonvulsant activity in ip dosed CD1 albino mouse assessed as protection against subcutaneous pentylenetetrazole-induced seizures; type: functional; procedure, shortened: as §3
[8] = Neurotoxicity in ip dosed CD1 albino mouse assessed as acute motor impairment by rotarod test; type: toxicity, organism-based; settings: in vivo; procedure, shortened: as §3
Mus musculus [9] = organism: Mus musculus; test: Protection index, ratio of TD50 for CD1 albino mouse to ED50 for protection against maximal electroshock-induced seizures in CD1 albino mouse; procedure, shortened: as §3
Mus musculus [10] = test: Protection index, ratio of TD50 for CD1 albino mouse to ED50 for protection against subcutaneous pentylenetetrazole-induced seizures in CD1 albino mouse; procedure, shortened: as §3
Mus musculus [11] = test: Antinociceptive activity in CD1 albino mouse assessed as reduction of formalin-induced licking response in neurogenic phase at 69.05 mg/kg, ip preincubated for 30 mins measured after 5 mins; type: functional, organism-based
Mus musculus [12] = test: Antinociceptive activity in CD1 albino mouse assessed as reduction of formalin-induced licking response in inflammatory phase at 69.05 mg/kg, ip preincubated for 30 mins measured after 15 to 20 mins; type: functional; design: scale not given: the % may be the effect or the level left
Mus musculus [13] = test: Antinociceptive activity in CD1 albino mouse assessed as reduction of formalin-induced licking response in neurogenic phase at 69.05 mg/kg, ip preincubated for 30 mins measured after 25 to 30 mins; type: functional; design: scale not given: the % may be the effect or the level left
Mus musculus [14] = test: Local anesthetic activity in CD1 albino mouse assessed prolongation of time reaction at 2 % concentration after 20 secs by tail immersion test relative to vehicle control; type: functional
Procedure, shortened: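 Compound at 1 or 2% in 0.5% methylcellulose, injected sc (0.2 ml) about 1 cm from the tail root of male CD-1 mice. After 15 min, the distal 3 cm of the tail was immersed in 50 ± 0.5 °C water and withdrawal time measured, cut off at 20 s. n=8; mean ± SEM; % prolongation relative to vehicle.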

Rattus norvegicus = organism: Rattus norvegicus; test: Displacement of [3H]BTX from voltage-sensitive Na+ channel site 2 in rat cerebral cortex synaptoneurosomes at 100 uM after 60 mins by liquid scintillation spectroscopic analysis; type: tissue-based
Procedure, shortened: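 Cerebral cortex synaptoneurosomes from rat, tested at 100 µM for inhibition of specific [3H]BTX binding to the voltage-sensitive Na+ channel site 2. Reported as % inhibition of control specific binding; run commercially.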

Mus musculus [15] = test: Anticonvulsant activity in ip dosed CD1 albino mouse assessed as protection against maximal electroshock-induced seizures; type: functional
Mus musculus [16] = test: Anticonvulsant activity in CD1 albino mouse assessed as protection against maximal electroshock-induced seizures at 100 to 300 mg/kg, ip after 0.5 hrs; type: functional; settings: read-out: MED
Mus musculus [17] = test: Anticonvulsant activity in CD1 albino mouse assessed as protection against maximal electroshock-induced seizures at 300 mg/kg, ip after 4 hrs; type: functional, organism-based
Mus musculus [18] = test: Anticonvulsant activity in CD1 albino mouse assessed as protection against subcutaneous pentylenetetrazole-induced seizures at 100 to 300 mg/kg, ip after 0.5 hrs; type: functional; settings: CD1, 0.5 h, read-out: MED
Procedure, shortened: (§4)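 Male CD-1 mice (16-26 g), compounds ip in 0.5% methylcellulose/water at 30, 100 or 300 mg/kg, 3-4 per group. At 0.5 or 4 h, pentylenetetrazole 85 mg/kg was injected sc. Protection was absence of clonic convulsions (at least 5 s) over a 30 min observation. Minimum active dose recorded.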

Mus musculus [19] = test: Anticonvulsant activity in CD1 albino mouse assessed as protection against subcutaneous pentylenetetrazole-induced seizures at 300 mg/kg, ip after 4 hrs; type: functional, organism-based; procedure, shortened: as §4
Mus musculus [20] = test: Anticonvulsant activity in ip dosed CD1 albino mouse assessed as protection against 32 mA-current- for 3 secs induced seizure by 6Hz psychomotor seizure test; type: functional
Procedure, shortened: (§5)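 6-Hz corneal stimulation at 32 mA (6 Hz, 3 s) in male CD-1 mice dosed ip. Groups of six received several doses until at least three points fell between 10 and 90% protection. […] PI = TD50/ED50 (rotarod).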

Mus musculus [21] = organism: Mus musculus; test: Protection index, ratio of TD50 for CD1 albino mouse to ED50 for protection against 32 mA-current- for 3 secs induced seizure in CD1 albino mouse by 6Hz psychomotor seizure test; procedure, shortened: as §5
Mus musculus [22] = test: Antinociceptive activity in CD1 albino mouse assessed as reduction of formalin-induced licking response in neurogenic phase at 70.08 mg/kg, ip preincubated for 30 mins measured after 5 mins; type: functional; design: scale not given: the % may be the effect or the level left
Mus musculus [23] = test: Antinociceptive activity in CD1 albino mouse assessed as reduction of formalin-induced licking response in inflammatory phase at 70.08 mg/kg, ip preincubated for 30 mins measured after 15 to 20 mins; type: functional; design: scale not given: the % may be the effect or the level left
Mus musculus [24] = test: Antinociceptive activity in CD1 albino mouse assessed as reduction of formalin-induced licking response in inflammatory phase at 70.08 mg/kg, ip preincubated for 30 mins measured after 25 to 30 mins; type: functional; design: scale not given: the % may be the effect or the level left
Mus musculus [25] = test: Anticonvulsant activity in ip dosed CD1 albino mouse assessed as time to peak effect by 6Hz psychomotor seizure test; type: functional; procedure, shortened: as §5
Mus musculus [26] = test: Anticonvulsant activity in CD1 albino mouse assessed as protection against maximal electroshock-induced seizures at 100 to 300 mg/kg, ip after 4 hrs; type: functional; settings: read-out: MED
Mus musculus [27] = test: Anticonvulsant activity in CD1 albino mouse assessed as protection against subcutaneous pentylenetetrazole-induced seizures at 300 mg/kg, ip after 0.5 hrs; type: functional, organism-based; procedure, shortened: as §4
Mus musculus [28] = test: Neurotoxicity in CD1 albino mouse assessed as acute motor impairment at 300 mg/kg, ip measured after 0.5 hrs by rotarod test; type: toxicity, organism-based; settings: in vivo; procedure, shortened: as §1
Mus musculus [29] = test: Antinociceptive activity in CD1 albino mouse assessed as reduction of formalin-induced licking response in neurogenic phase at 82.74 mg/kg, ip preincubated for 30 mins measured after 5 mins; type: functional; design: scale not given: the % may be the effect or the level left
Mus musculus [30] = test: Antinociceptive activity in CD1 albino mouse assessed as reduction of formalin-induced licking response in inflammatory phase at 82.74 mg/kg, ip preincubated for 30 mins measured after 15 to 20 mins; type: functional; design: scale not given: the % may be the effect or the level left
Mus musculus [31] = test: Antinociceptive activity in CD1 albino mouse assessed as reduction of formalin-induced licking response in inflammatory phase at 82.74 mg/kg, ip preincubated for 30 mins measured after 20 to 25 mins; type: functional; design: scale not given: the % may be the effect or the level left
Mus musculus [32] = test: Antinociceptive activity in CD1 albino mouse assessed as reduction of formalin-induced licking response in inflammatory phase at 82.74 mg/kg, ip preincubated for 30 mins measured after 25 to 30 mins; type: functional; design: scale not given: the % may be the effect or the level left

inhibition (Rattus norvegicus): 32.5%
Compound: CCC1(C)CC(=O)N(CC(=O)N2CCN(c3ccc(F)cc3)CC2)C1=O (stereo unspecified)
MTC (Mus musculus [1]): 300 mg/kg
Activity (Mus musculus [2]): Non-toxic
Activity (Mus musculus [3]): 75%
Activity (Mus musculus [4]): 75%
Activity (Mus musculus [5]): inactive
Time (Mus musculus [6]): 0.5 h
ED50 (Mus musculus [7]): 130 mg/kg
TD50 [8]: 191 mg/kg
Ratio TD50/ED50 (Mus musculus [9]): 2.76
Ratio TD50/ED50 (Mus musculus [10]): 1.47
Activity (Mus musculus [11]): inactive
Activity (Mus musculus [12]): 93%
Activity (Mus musculus [13]): 92%
Activity (Mus musculus [14]): 61%
ED50 (Mus musculus [15]): 69 mg/kg
minimal effective dose (Mus musculus [16]): 100 mg/kg
Activity (Mus musculus [17]): inactive
minimal effective dose (Mus musculus [18]): 100 mg/kg
Activity (Mus musculus [19]): inactive

inhibition (Rattus norvegicus): 63.5%
Compound: CCC1(C)CC(=O)N(CC(=O)N2CCN(c3cccc(C(F)(F)F)c3)CC2)C1=O (stereo unspecified)
MTC (Mus musculus [1]): 300 mg/kg
Activity (Mus musculus [2]): Non-toxic
Time (Mus musculus [6]): 0.5 h
TD50 [8]: 285 mg/kg
Ratio TD50/ED50 (Mus musculus [9]): 4.06
ED50 (Mus musculus [20]): 90.3 mg/kg
Ratio TD50/ED50 (Mus musculus [21]): 3.15
Activity (Mus musculus [22]): 40%
Activity (Mus musculus [23]): 100%
Activity (Mus musculus [24]): 99%
Activity (Mus musculus [14]): 46%
Time (Mus musculus [25]): 0.5 h
ED50 (Mus musculus [15]): 70.1 mg/kg
minimal effective dose (Mus musculus [16]): 100 mg/kg
minimal effective dose (Mus musculus [26]): 100 mg/kg
Activity (Mus musculus [27]): inactive
Activity (Mus musculus [19]): inactive

inhibition (Rattus norvegicus): 28.5%
Compound: CC1CC(=O)N(CC(=O)N2CCN(c3cccc(Cl)c3)CC2)C1=O (stereo unspecified)
Activity (Mus musculus [28]): Non-toxic
Activity (Mus musculus [2]): Non-toxic
Time (Mus musculus [6]): 1 h
ED50 (Mus musculus [7]): 40.3 mg/kg
TD50 [8]: 323 mg/kg
Ratio TD50/ED50 (Mus musculus [9]): 3.91
Ratio TD50/ED50 (Mus musculus [10]): 8
Activity (Mus musculus [29]): 67%
Activity (Mus musculus [30]): 98%
Activity (Mus musculus [31]): 100%
Activity (Mus musculus [32]): 96%
Activity (Mus musculus [14]): 17%
ED50 (Mus musculus [15]): 82.7 mg/kg
minimal effective dose (Mus musculus [16]): 100 mg/kg
minimal effective dose (Mus musculus [26]): 300 mg/kg
minimal effective dose (Mus musculus [18]): 100 mg/kg
Activity (Mus musculus [19]): inactive
